Reference: article PMC4750707 (Antimicrobial Agents and Chemotherapy, 2016)
Converted amounts (≈) assume the structure as drawn.

Tests used:
H. influenzae = assay: Broth microdilution MIC; assay type: cell-based; conditions: Haemophilus influenzae
Outline: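 MICs by CLSI broth microdilution in cation-adjusted Mueller-Hinton broth. Strains grown in BHI broth at 35°C: E. coli K-12, P. aeruginosa 1771 and S. aureus ATCC 29213. H. influenzae Rd grown in BHI with Haemophilus test medium supplement (hemin and β-NAD, 15 μg/ml each).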

S. pneumoniae = assay: Broth microdilution MIC; assay type: cell-based; conditions: Streptococcus pneumoniae
Outline: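 MICs by CLSI broth microdilution in cation-adjusted Mueller-Hinton broth plus 2.5% lysed horse blood. S. pneumoniae R6 grown on blood agar at 37°C under 5% CO2.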

H. influenzae PBP2 = H. influenzae PBP2 (Haemophilus influenzae, UniProt P44469); assay: PBP competition assay with Bocillin FL; assay type: binding
H. influenzae PBP2, sequence (P44469 whole entry): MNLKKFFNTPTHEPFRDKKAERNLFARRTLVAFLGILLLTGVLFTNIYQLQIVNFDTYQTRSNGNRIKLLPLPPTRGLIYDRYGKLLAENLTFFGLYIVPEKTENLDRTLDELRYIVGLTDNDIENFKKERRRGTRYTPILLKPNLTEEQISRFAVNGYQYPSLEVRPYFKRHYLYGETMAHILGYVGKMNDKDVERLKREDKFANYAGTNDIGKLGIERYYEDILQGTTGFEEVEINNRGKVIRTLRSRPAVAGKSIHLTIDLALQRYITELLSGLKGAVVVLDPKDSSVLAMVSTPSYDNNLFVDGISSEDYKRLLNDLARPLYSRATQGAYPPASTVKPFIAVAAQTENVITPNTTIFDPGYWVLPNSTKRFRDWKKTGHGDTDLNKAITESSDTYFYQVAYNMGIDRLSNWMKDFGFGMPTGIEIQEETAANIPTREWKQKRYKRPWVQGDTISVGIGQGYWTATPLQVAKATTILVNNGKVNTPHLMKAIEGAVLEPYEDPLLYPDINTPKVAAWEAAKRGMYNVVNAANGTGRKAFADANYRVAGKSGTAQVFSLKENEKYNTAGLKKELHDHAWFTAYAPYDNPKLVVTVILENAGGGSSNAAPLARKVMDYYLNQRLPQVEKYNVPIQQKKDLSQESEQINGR
Outline: (§1)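 H. influenzae Rd grown in supplemented BHI at 35°C (A600 0.6–0.7). Cells in KPN buffer (20 mM K-phosphate, 140 mM NaCl, pH 7.5), lysozyme-treated 30 min, French-pressed; membranes at 150,000 × g. Used 100–120 μg membrane protein. Test compound 10 min at 30°C, then Bocillin FL 100 μM final for 20 min. Gel fluorescence band volumes; IC50 from three assays of six concentrations.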

H. influenzae PBP3a/b = H. influenzae PBP3a/b (Haemophilus influenzae, UniProt P45059); assay: PBP competition assay with Bocillin FL; assay type: binding
H. influenzae PBP3a/b, sequence (P45059 66-580 limits assumed): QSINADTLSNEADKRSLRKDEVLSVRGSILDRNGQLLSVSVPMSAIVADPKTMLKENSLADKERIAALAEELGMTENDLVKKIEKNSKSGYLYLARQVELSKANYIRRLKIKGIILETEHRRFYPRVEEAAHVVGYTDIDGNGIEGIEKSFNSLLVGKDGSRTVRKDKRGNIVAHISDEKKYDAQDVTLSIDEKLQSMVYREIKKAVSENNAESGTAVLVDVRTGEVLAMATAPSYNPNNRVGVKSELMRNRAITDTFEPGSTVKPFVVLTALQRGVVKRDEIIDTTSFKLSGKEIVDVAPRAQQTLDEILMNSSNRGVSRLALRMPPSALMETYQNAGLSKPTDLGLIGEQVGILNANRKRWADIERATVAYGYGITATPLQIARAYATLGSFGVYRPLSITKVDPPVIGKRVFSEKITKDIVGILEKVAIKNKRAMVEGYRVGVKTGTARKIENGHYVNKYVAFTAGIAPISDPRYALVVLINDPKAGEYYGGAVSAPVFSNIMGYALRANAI
Outline: as §1

H. influenzae PBP4 = H. influenzae PBP4 (Haemophilus influenzae, UniProt P45161); assay: PBP competition assay with Bocillin FL; assay type: binding
H. influenzae PBP4, sequence (P45161 27-479): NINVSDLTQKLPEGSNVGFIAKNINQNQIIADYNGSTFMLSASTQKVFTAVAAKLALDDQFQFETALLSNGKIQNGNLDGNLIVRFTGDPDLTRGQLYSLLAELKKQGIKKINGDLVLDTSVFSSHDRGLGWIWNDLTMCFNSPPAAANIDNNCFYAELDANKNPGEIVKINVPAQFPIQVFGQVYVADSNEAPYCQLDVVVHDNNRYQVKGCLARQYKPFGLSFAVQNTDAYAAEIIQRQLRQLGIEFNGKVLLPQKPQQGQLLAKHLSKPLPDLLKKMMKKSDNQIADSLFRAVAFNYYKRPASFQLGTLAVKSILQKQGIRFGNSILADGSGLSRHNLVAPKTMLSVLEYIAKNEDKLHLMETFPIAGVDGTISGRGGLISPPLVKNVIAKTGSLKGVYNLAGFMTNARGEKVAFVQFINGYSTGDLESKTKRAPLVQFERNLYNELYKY
Outline: as §1

S. pneumoniae PBP1a/b = assay: PBP competition assay with Bocillin FL; assay type: binding, Streptococcus pneumoniae; conditions: S. pneumoniae R6 membranes; Bocillin FL 100 μM
Outline: (§2)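 S. pneumoniae R6 was grown on blood agar at 37°C under 5% CO2, then in BHI with agitation to A600 ~1.0. Cells in KPN buffer pH 7.5 were lysozyme-treated and French-pressed; membranes (30–40 μg protein) were used. Test compound 10 min at 30°C, then Bocillin FL 100 μM final for 20 min. SDS-PAGE fluorescence; IC50 from three assays of six concentrations.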

S. pneumoniae PBP2a/b = assay: PBP competition assay with Bocillin FL; assay type: binding, Streptococcus pneumoniae; conditions: S. pneumoniae R6 membranes; Bocillin FL 100 μM
Outline: as §2

MIC (H. influenzae): 64 µg/mL (≈ 241 µM)
MIC (S. pneumoniae): 256 µg/mL (≈ 965 µM)
IC50 (H. influenzae PBP2): 11.3 µM
IC50 (H. influenzae PBP3a/b): > 121 µM
IC50 (H. influenzae PBP4): > 121 µM
Relative binding (IC50) for PBP 1a/b (S. pneumoniae PBP1a/b): >64 µg/mL
Relative binding (IC50) for PBP 2a/b (S. pneumoniae PBP2a/b): >64 µg/mL
SMILES: NC(=O)[C@@H]1CC[C@@H]2CN1C(=O)N2OS(=O)(=O)O [AVI, avibactam]
